≈ marks a conversion by molar mass, not a printed value. Calls of active or inactive are those of the source. The calls are words filed in the database; no cut-off is given here.
Experiments:
[1] = system: Staphylococcus aureus; assay: Antibacterial activity against Staphylococcus aureus ATCC 29213 assessed as inhibition of bacterial growth after 24 hrs by CLSI protocol based two fold serial dilution method; assay type: functional
[2] = system: Pseudomonas aeruginosa; assay: Antibacterial activity against Pseudomonas aeruginosa assessed as inhibition of bacterial growth after 24 hrs by CLSI protocol based two fold serial dilution method; assay type: functional
In short: (§1)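 Two-fold serial broth dilution in 96-well plates following CLSI; MIC (mM) taken as the lowest concentration giving complete growth inhibition; MIC values from three independent experiments.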

[3] = system: Staphylococcus aureus; assay: Antibacterial activity against Staphylococcus aureus assessed as inhibition of bacterial growth after 24 hrs by CLSI protocol based two fold serial dilution method; assay type: functional; in short: as §1
[4] = system: Pseudomonas aeruginosa; assay: Antibacterial activity against Pseudomonas aeruginosa ATCC 27853 assessed as inhibition of bacterial growth after 24 hrs by CLSI protocol based two fold serial dilution method; assay type: functional; in short: as §1
[5] = system: Acinetobacter baumannii; assay: Antibacterial activity against Acinetobacter baumannii assessed as inhibition of bacterial growth after 24 hrs by CLSI protocol based two fold serial dilution method; assay type: functional; in short: as §1
[6] = system: Klebsiella pneumoniae; assay: Antibacterial activity against Klebsiella pneumoniae measured every 24 hrs after several passages by serial dilution method; assay type: functional, organism-based
[7] = system: Klebsiella pneumoniae; assay: Antibacterial activity against Klebsiella pneumoniae assessed as inhibition of bacterial growth after 24 hrs by CLSI protocol based two fold serial dilution method; assay type: functional; in short: as §1
[8] = system: Escherichia coli; assay: Antibacterial activity against Escherichia coli ATCC 25922 assessed as inhibition of bacterial growth after 24 hrs by CLSI protocol based two fold serial dilution method; assay type: functional; in short: as §1
[9] = system: Escherichia coli; assay: Antibacterial activity against Escherichia coli assessed as inhibition of bacterial growth after 24 hrs by CLSI protocol based two fold serial dilution method; assay type: functional; in short: as §1
[10] = system: Staphylococcus aureus; assay: Antibacterial activity against methicillin-resistant Staphylococcus aureus N315 assessed as inhibition of bacterial growth after 24 hrs by CLSI protocol based two fold serial dilution method; assay type: functional
[11] = system: Enterococcus faecalis; assay: Antibacterial activity against Enterococcus faecalis assessed as inhibition of bacterial growth after 24 hrs by CLSI protocol based two fold serial dilution method; assay type: functional; in short: as §1
[12] = system: Staphylococcus aureus; assay: Antibacterial activity against Staphylococcus aureus ATCC 25923 assessed as inhibition of bacterial growth after 24 hrs by CLSI protocol based two fold serial dilution method; assay type: functional; in short: as §1
[13] = system: Candida albicans; assay: Antifungal activity against Candida albicans assessed as inhibition of fungal growth after 24 hrs by CLSI protocol based two fold serial dilution method; assay type: functional; in short: as §1
[14] = system: Saccharomyces cerevisiae; assay: Inhibition of Saccharomyces cerevisiae CGMCC 2.145 chitin synthase at 300 ug/ml using GlcNAc and UDP-GlcNAc as substrate incubated for 60 mins by microplate reader analysis relative to control; details: dose 300.0 µg/ml
In short: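 Chitin synthase inhibition ratio measured at 300 µg/mL test compound, relative to untreated control.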

[15] = system: Candida albicans; assay: Antifungal activity against Candida albicans ATCC 90023 assessed as inhibition of fungal growth after 24 hrs by CLSI protocol based two fold serial dilution method; assay type: functional; in short: as §1
[16] = system: Candida parapsilosis; assay: Antifungal activity against Candida parapsilosis ATCC 22019 assessed as inhibition of fungal growth after 24 hrs by CLSI protocol based two fold serial dilution method; assay type: functional; details: Lodderomyces parapsilosis; in short: as §1
[17] = system: Aspergillus fumigatus; assay: Antifungal activity against Aspergillus fumigatus assessed as inhibition of fungal growth after 24 hrs by CLSI protocol based two fold serial dilution method; assay type: functional; in short: as §1
[18] = system: Candida tropicalis; assay: Antifungal activity against Candida tropicalis assessed as inhibition of fungal growth after 24 hrs by CLSI protocol based two fold serial dilution method; assay type: functional; in short: as §1
[19] = Inhibition of Saccharomyces cerevisiae CGMCC 2.145 chitin synthase using GlcNAc and UDP-GlcNAc as substrate incubated for 60 mins by microplate reader analysis
In short: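 Chitin synthase IC50 determined from concentration–inhibition curves.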

Row | SMILES | MIC [1] | MIC [2] | MIC [3] | MIC [4] | MIC [5] | Activity [6] | MIC [7] | MIC [8] | MIC [9] | MIC [10] | MIC [11] | MIC [12] | MIC [13] | inhibition [14] | MIC [15] | MIC [16] | MIC [17] | MIC [18] | IC50 [19]
1 | CCn1cc(C(=O)O)c(=O)c2cc(F)c(N3CCNCC3)cc21 [NORFLOXACIN] | 6 µM (≈ 1.92 µg/mL) | 6 µM (≈ 1.92 µg/mL) | 2 µM (≈ 0.639 µg/mL) | 2 µM (≈ 0.639 µg/mL) | 25 µM (≈ 7.98 µg/mL) | inactive | 13 µM (≈ 4.15 µg/mL) | 25 µM (≈ 7.98 µg/mL) | 50 µM (≈ 16 µg/mL) | 25 µM (≈ 7.98 µg/mL) | 13 µM (≈ 4.15 µg/mL) | 3 µM (≈ 0.958 µg/mL) | – | – | – | – | – | – | –
2 | CCn1cc(-c2csc(N)n2)c(=O)c2cc(F)c(N3CCN(CCO)CC3)cc21 | 153 µM (≈ 63.9 µg/mL) | 77 µM (≈ 32.1 µg/mL) | 153 µM (≈ 63.9 µg/mL) | 38 µM (≈ 15.9 µg/mL) | 153 µM (≈ 63.9 µg/mL) | – | 19 µM (≈ 7.93 µg/mL) | 153 µM (≈ 63.9 µg/mL) | 153 µM (≈ 63.9 µg/mL) | 153 µM (≈ 63.9 µg/mL) | 38 µM (≈ 15.9 µg/mL) | 77 µM (≈ 32.1 µg/mL) | 153 µM (≈ 63.9 µg/mL) | 48.3% | 153 µM (≈ 63.9 µg/mL) | 77 µM (≈ 32.1 µg/mL) | 153 µM (≈ 63.9 µg/mL) | 153 µM (≈ 63.9 µg/mL) | –
3 | CCCCN1CCN(c2cc3c(cc2F)c(=O)c(-c2csc(N)n2)cn3CC)CC1 | 19 µM (≈ 8.16 µg/mL) | 298 µM (≈ 128 µg/mL) | 75 µM (≈ 32.2 µg/mL) | 75 µM (≈ 32.2 µg/mL) | 19 µM (≈ 8.16 µg/mL) | – | 5 µM (≈ 2.15 µg/mL) | 37 µM (≈ 15.9 µg/mL) | 149 µM (≈ 64 µg/mL) | 149 µM (≈ 64 µg/mL) | 75 µM (≈ 32.2 µg/mL) | 9 µM (≈ 3.87 µg/mL) | 149 µM (≈ 64 µg/mL) | 41.4% | 149 µM (≈ 64 µg/mL) | 19 µM (≈ 8.16 µg/mL) | 9 µM (≈ 3.87 µg/mL) | 9 µM (≈ 3.87 µg/mL) | –
4 | CCN(CC)C(=O)CN1CCN(c2cc3c(cc2F)c(=O)c(-c2csc(N)n2)cn3CC)CC1 | 66 µM (≈ 32.1 µg/mL) | 132 µM (≈ 64.2 µg/mL) | 137 µM (≈ 66.7 µg/mL) | 132 µM (≈ 64.2 µg/mL) | 16 µM (≈ 7.79 µg/mL) | – | 263 µM (≈ 128 µg/mL) | 66 µM (≈ 32.1 µg/mL) | 66 µM (≈ 32.1 µg/mL) | 66 µM (≈ 32.1 µg/mL) | 132 µM (≈ 64.2 µg/mL) | 16 µM (≈ 7.79 µg/mL) | 66 µM (≈ 32.1 µg/mL) | 49.1% | 66 µM (≈ 32.1 µg/mL) | 132 µM (≈ 64.2 µg/mL) | 66 µM (≈ 32.1 µg/mL) | 132 µM (≈ 64.2 µg/mL) | –
5 | NC(=O)OC[C@H](O)[C@@H](O)[C@H](N)C(=O)N[C@H](C(=O)O)[C@H]1O[C@@H](n2cc(CO)c(=O)[nH]c2=O)[C@H](O)[C@@H]1O [POLYOXIN B] | – | – | – | – | – | – | – | – | – | – | – | – | – | 81% | – | – | – | – | 120 µM
6 | CCn1cc(-c2csc(N)n2)c(=O)c2cc(F)c(N3CCN(C(C)=O)CC3)cc21 | 19 µM (≈ 7.89 µg/mL) | 39 µM (≈ 16.2 µg/mL) | 77 µM (≈ 32 µg/mL) | 10 µM (≈ 4.15 µg/mL) | 39 µM (≈ 16.2 µg/mL) | – | 39 µM (≈ 16.2 µg/mL) | 39 µM (≈ 16.2 µg/mL) | 77 µM (≈ 32 µg/mL) | 77 µM (≈ 32 µg/mL) | 39 µM (≈ 16.2 µg/mL) | 39 µM (≈ 16.2 µg/mL) | 19 µM (≈ 7.89 µg/mL) | 71.1% | 19 µM (≈ 7.89 µg/mL) | 39 µM (≈ 16.2 µg/mL) | 19 µM (≈ 7.89 µg/mL) | 77 µM (≈ 32 µg/mL) | –
7 | C#CCN1CCN(c2cc3c(cc2F)c(=O)c(-c2csc(N)n2)cn3CC)CC1 | 5 µM (≈ 2.06 µg/mL) | 19 µM (≈ 7.82 µg/mL) | 19 µM (≈ 7.82 µg/mL) | 5 µM (≈ 2.06 µg/mL) | 19 µM (≈ 7.82 µg/mL) | – | 10 µM (≈ 4.12 µg/mL) | 19 µM (≈ 7.82 µg/mL) | 156 µM (≈ 64.2 µg/mL) | 20 µM (≈ 8.23 µg/mL) | 19 µM (≈ 7.82 µg/mL) | 39 µM (≈ 16 µg/mL) | 19 µM (≈ 7.82 µg/mL) | – | 19 µM (≈ 7.82 µg/mL) | 10 µM (≈ 4.12 µg/mL) | 19 µM (≈ 7.82 µg/mL) | 39 µM (≈ 16 µg/mL) | –
